# From PubChem
# KCNK9 block = human KCNK9 channel inhibition | HEK293 KCNK9, FluxOR thallium flux fluorescence; stronger effect = lower value | B-score at 10 µM | Q9NPC2 | hit rate 1.2% among 310,000;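 active = ratio B-score over 3 SD below the library mean, with starting fluorescence within 5 SD of its mean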;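 note: negative B-score means less thallium flux so channel inhibition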
# KCNQ1 inh = blocks the human KCNQ1 potassium channel; P51787; CHO-K1 KCNQ1, FluxOR thallium flux fluorescence; stronger effect = higher value; B-score at 10 µM; hit rate 1.3% among 310,000; AID 2642;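 active = compounds whose thallium flux B-score, printed positive for inhibition, exceeds three library SD while starting fluorescence stays within three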;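 note: channel opened by potassium depolarization with thallium stimulus after 20 min compound exposure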
# hERG protect = compounds protecting human hERG from proarrhythmic drug block. Q12809. CHO-hERG, FluxOR thallium flux, dofetilide IC70 present. activation (rescue from dofetilide block), less the hit threshold, % at 10 µM. hit rate 0.51% among 310,000;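 active = activation above the mean of controls blocked by dofetilide plus 5 SD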;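 note: thallium influx through hERG after potassium depolarization seen as dye fluorescence rise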
# KCNK3 block = human KCNK3 channel inhibition, primary screen; B-score at 10 µM; hit rate 0.84% among 340,000; CHO-KCNK3 thallium flux, FluxOR fluorescence; stronger effect = lower value; O14649;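 active = B-score under library mean minus 4 SD, starting fluorescence ratio at most library mean plus 5 SD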;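 note: more negative B-score means stronger inhibition of thallium flux through KCNK3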
# KCNQ1 act = potentiates or activates the human KCNQ1 potassium channel. CHO-K1 KCNQ1, thallium flux FluxOR fluorescence; stronger effect = higher value. B-score at 10 µM. hit rate 0.35% among 310,000;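 active = fluorescence ratio B-score, a plate-corrected score, at least three library SD, with initial intensity B-score within 5 SD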
#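 Assay system: CHO-K1 cells stably expressing KCNQ1. Medium: assay buffer for compound exposure, DMSO matched across wells. Timing: 37 °C overnight plating, 90-min dark dye load, 20-min compound pretreatment. Signal: kinetic FluxOR fluorescence, 10 s baseline plus 110 s post-stimulus.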
# Kir21 block = Kir2.1 (mouse) channel inhibition; HEK293-Kir2.1, FluxOR thallium flux fluorescence; stronger effect = lower value; B-score at 10 µM; hit rate 0.85% among 310,000; AID 1672;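 active = fluorescence ratio B-score at or below minus 3 SD of library scores, with starting-brightness B-score within 2 SD, cut at about -4.2 in these data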;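 note: channel flux triggered by added potassium and thallium sulfate stimulus; B-score of peak minus minimum fluorescence over baseline after thallium stimulus; more negative B-score means stronger Kir2.1 block with less thallium influx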
# * = called active by the depositor; i = inactive; x = no result shown. In the library only some 3.7% were active in any assay of this set; here they are far more common.
SMILES,KCNK9 block,KCNQ1 inh,hERG protect,KCNK3 block,KCNQ1 act,Kir21 block
O=C(NCC(c1ccco1)N1CCN(c2ccccc2F)CC1)c1ccco1 (stereo unspecified),i,i,-11.5,i,i,0.75
O=C1NC(c2ccccc2)=NC1(NS(=O)(=O)c1ccccc1)C(F)(F)F (stereo unspecified),i,i,-2.6,i,i,1.99
Cc1cc(C)cc(NC(=O)CSc2nc3ccccc3nc2N2CCCC2)c1,i,i,-9.6,i,i,0.85
O=C(CSc1ncccn1)NCc1cccc(Cl)c1,i,i,6.3*,i,i,-0.22
Cc1ccc(S(=O)(=O)N2CCN(C(=O)c3ccc(Br)o3)CC2)c(C)c1,i,i,-11.9,i,11*,-0.46
COC(=O)C1CCN(C(=O)c2cc(-c3ccc(Cl)s3)nc3ccccc23)CC1,x,x,x,-9.12*,x,x
Cc1nn(-c2ccccn2)c2c1C(c1c(F)cccc1Cl)C1=C(N2)c2ccccc2C1=O (stereo unspecified),-6.93*,i,-10.3,x,i,-1.36
Cc1nn(-c2ccccn2)c2c1C(c1ccccc1Cl)C1=C(N2)c2ccccc2C1=O (stereo unspecified),-7.02*,i,-8.4,i,i,-0.36
CC(=O)C[C@H]1c2cc(C(F)(F)F)ccc2S(=O)(=O)N1c1ccccc1,i,i,-8.6,i,i,0.56
Cc1cc(C)c(Nc2ncccc2C(=O)O)c(C)c1,i,i,5.8*,i,i,-0.01
O=C1OC(Sc2ccccc2)(c2ccccc2)c2ccccc21 (stereo unspecified),x,x,x,i,x,x
CCOc1cccc(-c2c(C(=O)N/N=C/c3ccsc3)nnn2-c2nonc2N)c1,i,i,-9.6,i,i,1.01
COc1ccc2ccc(=O)oc2c1CC(=O)C(C)C,x,x,x,i,x,x
Fc1cccc2sc(Nc3nc4cc5c(cc4s3)OCO5)nc12,i,i,13.3*,i,i,0.95
O=C(Nc1ccc([N+](=O)[O-])cc1)Nc1ccc(Cl)cc1F,i,14*,-16.1,i,i,-0.52
Cn1nnnc1SCC(=O)N1c2ccccc2Sc2ccc(Cl)cc21,x,x,x,-10.3*,x,x
CCCN(CC(=O)Nc1ccccc1C)C(=O)CSc1ccccc1C,x,x,x,i,x,x
COc1ccc(CN(C)C(=S)Nc2ccc(OC(F)F)cc2)cc1,i,i,-21.0,i,i,-1.85
Cc1ccc(/C=C2\SC(=O)N(CCNC(=O)C3CSC4(C)CCC(=O)N34)C2=O)cc1 (stereo unspecified),i,i,-14.4,i,i,-0.85
COc1ccc(NC(=O)/C(=C/c2ccc(OC(C)=O)c(OC)c2)NC(C)=O)cc1,i,i,-2.8,i,88*,0.77
Cc1ccc(S(=O)(=O)Oc2ccccc2/C=C2\SC(=O)NC2=O)cc1,i,8*,-16.2,i,i,1.53
O=C1Cc2ccccc2Sc2cc(OCCCN3CCCCC3)ccc21,i,i,-11.9,i,i,-8.68*
CC(C)(C)OC(=O)COc1cc(OCC(=O)OC(C)(C)C)c2c(=O)cc(-c3ccccc3)oc2c1,x,x,x,-9.11*,x,x
CCc1ccc(-c2nc(CS(=O)CC(=O)NCc3ccco3)c(C)o2)cc1 (stereo unspecified),i,i,-13.0,i,i,0.42
CCn1c(=O)c([N+](=O)[O-])c(Cl)c2ccccc21,i,7*,-28.9,i,i,-0.05
SMILES,KCNK9 block,KCNQ1 inh,hERG protect,KCNK3 block,KCNQ1 act,Kir21 block
CC(NC(=O)c1ccccc1)C(=O)OCn1nnc2ccccc2c1=O (stereo unspecified),x,x,x,i,x,x
CCC(C)NC(C(=O)Nc1ccc(Cl)c([N+](=O)[O-])c1)c1ccccc1 (stereo unspecified),-6.98*,i,-17.0,i,i,0.15
N=C(N)SCc1cn(-c2ccccc2)nc1-c1ccc(Br)cc1,i,11*,-27.0,-13.7*,i,-7.05*
CCOc1ccc(C(O)(c2ccccc2OC)C(CN2CCCC2)c2ccccc2)cc1 (stereo unspecified),i,11*,-12.1,i,i,-1.63
Cc1sc(N)nc1-c1c(C)n(C)c2ccccc12,i,i,-7.6,i,i,-0.21
Cc1ccc(NC(=O)C2(S(=O)(=O)c3ccc(Cl)cc3)CC2)c(Br)c1,i,i,-10.3,i,i,-2.65
